High-throughput results from PubChem.
Only some compounds are listed: those with a hit (about 1.7% of all), similar ones and a draw of the others.
m5-HT2A agonist: mouse Htr2a agonists via beta-arrestin recruitment, primary screen, cell-based, luminescence | 5-hydroxytryptamine receptor 2A (Mus musculus), P35363 | CHO-K1 mHTR2A beta-arrestin complementation; percent of 30 µM serotonin response | activation, % at 7.6 µM | actives 0.66% (n = 360,000);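 active = activation above a run cutoff, the mean activation of all tested compounds plus 3 SD, cut at about 14% in these data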
PP5 primary: PP5 phosphatase inhibitors, primary screen, biochemical, fluorescence | Serine/threonine-protein phosphatase 5 (Homo sapiens), P53041 | purified PP5c, OMFP substrate fluorescence | inhibition, % at 6.7 µM | actives 0.18% (n = 320,000) | AID 1987, 2009;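 active = inhibition above the campaign's mean inhibition across all tested compounds plus 3 SD, cut at about 9.5% in these data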
PP1 inh: PP1-alpha phosphatase inhibitors, primary screen, counter-screen for PP5 inhibitor project, biochemical, fluorescence, OMFP substrate, single point; AID 2235, 2010; actives 0.9% (n = 320,000); inhibition, % at 6.7 µM; purified PP1alpha; Serine/threonine-protein phosphatase PP1-alpha catalytic subunit (Homo sapiens), P62136;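 active = inhibition above the mean inhibition of all tested compounds plus 3 SD, computed separately for each screening campaign, cut at about 15% in these data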
T cell modulator: modulators of CD8 T cell-vesicle binding, primary screen, mouse 2C CD8+ T cells, flow cytometry | 2C CD8+ T cell-vesicle binding; stronger effect = lower value | actives 0.068% (n = 330,000) | response (vesicle binding), % at 7 µM;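 active = response, share of CD8 T cells binding vesicles, and their 90th percentile fluorescence all below set limits, cut at about 80% in these data, passing the limit was not always enough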;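 note: values below 100% mean blocked vesicle binding to the CD8+ T cells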
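material = purified 2C TCR transgenic mouse naive CD8+ T cells | controls = Unloaded micro-vesicles (low), QL9 vesicles with 0.7% DMSO (high) | detection = cytometric PE anti-B7-1 and Alexa647 anti-CD8 signals after 1% paraformaldehyde fixation | incubation = binding step 1.5 h, 37 °C, antibody labelling 20 min, ice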
GASC-1 inh: inhibitors of GASC-1 histone demethylase, primary screen, biochemical, fluorescence, DELFIA europium | actives 0.069% (n = 330,000) | Lysine-specific demethylase 4C (Homo sapiens), Q9H3R0 | GST-JMJD2C(1-420) H3K9me3 demethylation | inhibition, % at 2.35 µM;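 active = more than half of a compound's replicate wells show inhibition beyond 50%, single wells judged on their own value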;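 note: signal counts dimethyl H3K9 product captured on neutravidin plate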
MOR ag counter: OPRM1 agonists via beta-arrestin recruitment, confirmation, counter-screen for mouse HTR2A agonist project, cell-based, luminescence, single concentration; shares compounds with m5-HT2A agonist; U2OS OPRM1 beta-arrestin PathHunter; DMSO 0%, DAMGO 9.3 µM 100%; activation, % at 9.3 µM; actives 5.3% (n = 2,300);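 active = mean activation above the mean of DMSO-only wells plus 3 SD, cut at about 0.5% in these data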
Target sequence (P35372 whole entry, looked up): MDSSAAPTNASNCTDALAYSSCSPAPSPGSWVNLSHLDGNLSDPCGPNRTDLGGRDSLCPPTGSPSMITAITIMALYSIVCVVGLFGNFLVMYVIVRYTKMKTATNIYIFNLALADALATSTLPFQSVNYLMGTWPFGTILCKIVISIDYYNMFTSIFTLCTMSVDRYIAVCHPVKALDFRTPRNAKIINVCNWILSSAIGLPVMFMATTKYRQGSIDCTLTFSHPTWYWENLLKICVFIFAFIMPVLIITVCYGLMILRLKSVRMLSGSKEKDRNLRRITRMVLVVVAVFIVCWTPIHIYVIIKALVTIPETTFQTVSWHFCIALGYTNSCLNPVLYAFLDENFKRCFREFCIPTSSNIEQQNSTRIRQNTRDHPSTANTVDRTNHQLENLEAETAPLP
m5-HT2A ag conf: mouse HTR2A agonists, beta-arrestin recruitment, confirmation, cell-based, luminescence, CHO-K1 PathHunter, triplicate. shares compounds with m5-HT2A agonist. DMSO 0%, 30 µM serotonin 100%. activation, % at 7.6 µM. actives 19% (n = 2,300). AID 624381, 2012;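 active = mean activation across triplicates above the hit threshold derived in the original primary screen, cut at about 15% in these data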
Hits are given with their value; 0 = inactive; - = no result shown.

SMILES | m5-HT2A agonist | PP5 primary | PP1 inh | T cell modulator | GASC-1 inh | MOR ag counter | m5-HT2A ag conf
CC1(C)C(C=C(Cl)Cl)C1C(=O)N1CCN(Cc2ccccc2)CC1 (configuration not stated) | 20.0 | 0 | 0 | 0 | 0 | 0 | 75.7
CCN1CCN(Cc2nnc(-c3ccc(C)cc3)o2)CC1 | 17.5 | 0 | 0 | 0 | 0 | 0 | 0
Cc1cc2nc(-c3cccc(Cl)c3)c(CC(C)(C)C)n2c(C)c1Br | 0 | - | - | - | - | - | -
CN(C)CCN(Cc1ccccc1)C(c1ccnc2ccccc12)c1nnnn1-c1ccc2c(c1)OCCO2 (configuration not stated) | 0 | - | - | - | - | - | -
CCOC(=O)c1[nH]cnc1C(=O)N1CCN(C(=O)OC(C)(C)C)CC1 | 18 | 0 | 0 | 0 | 0 | 0 | 0
C=CCN1CCc2cc(O)c(O)cc2C(c2ccccc2)C1 (configuration not stated) | 29.5 | 0 | 0 | 0 | 0 | 0 | 85.5
O=C(COC(=O)c1ccccc1NCCO)Nc1ccc(S(=O)(=O)NC2=NCCCCC2)cc1 | 22 | - | - | - | - | 0 | 0
COc1cc(C(=O)N2CCN(C3CCCCC3)CC2)cc(OC)c1OC | 15 | 0 | 0 | 0 | 0 | 0 | 0
Cc1ccc(C(C(=O)NCc2ccccc2)N(C(=O)c2csnn2)C2CC2)cc1 (configuration not stated) | 19 | 0 | 0 | 0 | 0 | 0 | 0
CC(=O)c1cn(CC(=O)NCc2ccco2)c2ccccc12 | 0 | 0 | 0 | 0 | 0 | - | -
CCCCCCCCCn1c2c(c(=N)c3c1CCC3)CCCC2 | 0 | - | - | - | 0 | - | -
COc1ccc(-n2nc(C(=O)NCC(=O)N3CCC(C)CC3)c3ccccc3c2=O)cc1 | 15 | 0 | 0 | 0 | 0 | 0 | 0
CCCn1nc(C(=O)Nc2ccc3nc(N4CCOCC4)sc3c2)ccc1=O | 21.2 | - | - | - | - | 0 | 0
NC[C@@H]1O[C@H](C23CC4CC(CC(C4)C2)C3)Cc2c1ccc(O)c2O | 26 | 0 | 0 | 0 | 0 | 0 | 100
Cc1cc(C)n(CCOc2ccc(Br)cc2)n1 | 0 | 0 | 0 | 0 | 0 | - | -
O=C(c1cccs1)N1CCN(Cc2ccccc2)CC1 | 27.8 | 0 | 0 | 0 | 0 | 0 | 93.0
CCOC(=O)/C=C(\C)N1N=C(c2ccccc2)CC1c1ccccc1 (configuration not stated) | 20.1 | 0 | 0 | 0 | 0 | 0 | 0
O=C(c1ccc(Br)s1)N1CCN(Cc2ccc3c(c2)OCO3)CC1 | 0 | 0 | 0 | 0 | 0 | - | -
CC(C)(C)NC(=O)CN(C(=O)C(=O)Nc1ccc2c(c1)OCCO2)C1CCCC1 | 0 | 0 | 0 | 0 | 0 | - | -
CC(C)CC(=O)Nc1ccc(C(=O)COC(=O)CN2C(=O)NC3(CCCCC3C)C2=O)cc1 (configuration not stated) | 18 | - | - | - | - | 0 | 0
O=C(NCC1CCCN(C2Cc3ccccc3C2)C1)c1cccs1 (configuration not stated) | 19 | 0 | 0 | 0 | 0 | 0 | 15
NC(=O)c1nsc(C(=O)N(CC(=O)NC2CCCC2)c2cnc3ccccc3c2)c1N | - | 0 | 0 | 0 | 0 | - | -
CC(C)C(=O)Nc1c2c(nn1-c1ccc(F)cc1)CSC2 | 15.8 | 0 | 0 | 0 | 0 | 0 | 0
Cc1[nH]c(=O)nc(SCc2ccc(Cl)c(Cl)c2)c1C#N | 15 | 0 | 0 | 0 | 0 | 0.8 | 0
Cc1c(NC(=O)C2CC(c3ccc(F)cc3)=NO2)c(=O)n(-c2ccccc2)n1C (configuration not stated) | 15 | 0 | 0 | 0 | 0 | 0 | 0
SMILES | m5-HT2A agonist | PP5 primary | PP1 inh | T cell modulator | GASC-1 inh | MOR ag counter | m5-HT2A ag conf
O=C(CCN1C(=O)c2ccccc2C1=O)NCc1ccco1 | 0 | 0 | 0 | 0 | 0 | - | -
COc1ccccc1C(=O)NCC(=O)OCc1nnc(-c2ccccc2)o1 | 0 | - | - | - | - | - | -
Cn1cc(C(=O)c2ccc(Cl)cc2Cl)cc1C(=O)N/N=C(\N)COc1ccc(Cl)cc1 | 15 | 0 | 16 | 0 | 0 | 0 | 0
CNC(=S)N/N=C/c1cc(Br)cc(Br)c1O | 0 | 0 | 0 | 0 | 0 | - | -
OCCNc1ncnc2c1ncn2[C@H]1CN(Cc2ccncc2)C[C@@H](CO)O1 | 15.3 | - | - | - | - | - | 0
O=C(NCCCCNC(=O)c1ccccc1Br)c1ccccc1Br | 0 | 0 | 0 | 0 | 0 | - | -
CCOc1cc(CNC2CCCC2)cc(Cl)c1OCc1ccc(F)cc1 | 0 | 0 | 0 | 0 | 0 | - | -
CC1SC(C)C(=O)N(CC(=O)NCc2ccc(F)cc2)C1=O (configuration not stated) | 0 | 0 | 0 | 0 | 0 | - | -
CCc1nc2c3cnn(-c4cc(Cl)ccc4C)c3ncn2n1 | 16.4 | 0 | 0 | 0 | 0 | 0 | 0
CCCCn1c(N)c(N(CC(C)C)C(=O)CCNC(=O)c2ccccc2Cl)c(=O)[nH]c1=O | 0 | 0 | 0 | 0 | 0 | - | -
COc1cc(C(=O)N2CCC(N3CCCCCC3)CC2)cc(OC)c1OC | 15 | 0 | 0 | 0 | 0 | 0 | 0
Cc1c(NS(=O)(=O)c2cc(C(=O)N3CCCC(C)C3)ccc2Cl)c(=O)n(-c2ccccc2)n1C (configuration not stated) | 0 | - | - | 0 | 0 | - | -
C=CCN=c1scc(-c2ccco2)n1/N=C/c1ccc(O)c(O)c1O | 16 | 0 | 0 | 0 | 0 | 1.9 | 129
Cc1ccccc1C(=O)c1cccn1CC(=O)NCc1ccccc1Cl | 26 | 0 | 0 | 0 | 0 | 0 | 0
C=CCOc1cccn2c(N(C)C(=O)c3ccccc3F)c(CC)nc12 | 15.7 | - | - | - | - | 0 | 0
O=C(Sc1ccc(Cl)cc1)c1ccccn1 | 0 | 0 | 0 | 0 | 0 | - | -
CCOc1cc(C(=O)NCC(=O)N/N=C/c2sccc2C)cc(OCC)c1OCC | 17 | 0 | 0 | 0 | 0 | 0 | 0
